Assay results as given in ChEMBL document CHEMBL1141565, “Discovery of disubstituted cyclohexanes as a new class of CC chemokine receptor 2 antagonists” (J Med Chem, 2008).

Columns and labels:
[1] = target: T1, C-C chemokine receptor type 2 (Homo sapiens, UniProt P41597); assay: Displacement of radiolabeled MCP1 from human CCR2 in PBMCs
Summary of the method: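 Competitive binding: test compound displaces radiolabeled MCP-1 from CCR2 on peripheral blood mononuclear cells. IC50 is given as mean ± SD when n = 2 and mean ± SEM when n > 2, with n the number of determinations.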

[2] = target: T2, C-C chemokine receptor type 3 (Homo sapiens) (UniProt P51677); assay: Binding affinity for human CCR3 at 10 uM
T2 sequence (whole entry): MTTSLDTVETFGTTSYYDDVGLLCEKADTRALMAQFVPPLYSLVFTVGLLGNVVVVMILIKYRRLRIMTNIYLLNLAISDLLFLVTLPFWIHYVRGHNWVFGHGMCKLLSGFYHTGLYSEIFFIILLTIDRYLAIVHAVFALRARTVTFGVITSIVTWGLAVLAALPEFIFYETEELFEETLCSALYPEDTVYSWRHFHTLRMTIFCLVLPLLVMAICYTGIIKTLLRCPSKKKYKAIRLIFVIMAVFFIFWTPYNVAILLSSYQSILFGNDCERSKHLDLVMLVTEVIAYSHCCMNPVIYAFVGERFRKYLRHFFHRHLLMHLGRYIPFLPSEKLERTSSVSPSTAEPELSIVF

[3] = target: T1, C-C chemokine receptor type 2; assay: Antagonist activity at human CCR2 in PBMCs assessed as inhibition of MCP1-induced calcium flux; format: functional
[4] = target: T1, C-C chemokine receptor type 2; assay: Binding affinity to wild type CCR2
[5] = target: C-C chemokine receptor type 2 (Homo sapiens, UniProt P41597, E291A); assay: Binding affinity to CCR2 E291A mutant
Sequence of C-C chemokine receptor type 2 (Homo sapiens, UniProt P41597, E291A) (P41597 whole entry E291A): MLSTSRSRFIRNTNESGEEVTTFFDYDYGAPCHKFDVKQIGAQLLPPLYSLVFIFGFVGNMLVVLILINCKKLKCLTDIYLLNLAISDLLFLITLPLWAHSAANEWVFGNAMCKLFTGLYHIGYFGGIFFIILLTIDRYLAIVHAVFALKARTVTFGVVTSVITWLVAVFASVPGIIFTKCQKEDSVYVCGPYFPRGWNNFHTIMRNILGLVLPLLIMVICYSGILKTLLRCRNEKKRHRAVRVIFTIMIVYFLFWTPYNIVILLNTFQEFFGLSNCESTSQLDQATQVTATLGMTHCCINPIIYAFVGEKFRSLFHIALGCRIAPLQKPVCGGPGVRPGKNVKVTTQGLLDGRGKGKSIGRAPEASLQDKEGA

[6] = Ratio of IC50 for wild type CCR2 to IC50 for CCR2 E291A mutant
[7] = target: C-C chemokine receptor type 2 (Homo sapiens, UniProt P41597, T292A); assay: Binding affinity to CCR2 T292A mutant
Sequence of C-C chemokine receptor type 2 (Homo sapiens, UniProt P41597, T292A) (P41597 whole entry T292A): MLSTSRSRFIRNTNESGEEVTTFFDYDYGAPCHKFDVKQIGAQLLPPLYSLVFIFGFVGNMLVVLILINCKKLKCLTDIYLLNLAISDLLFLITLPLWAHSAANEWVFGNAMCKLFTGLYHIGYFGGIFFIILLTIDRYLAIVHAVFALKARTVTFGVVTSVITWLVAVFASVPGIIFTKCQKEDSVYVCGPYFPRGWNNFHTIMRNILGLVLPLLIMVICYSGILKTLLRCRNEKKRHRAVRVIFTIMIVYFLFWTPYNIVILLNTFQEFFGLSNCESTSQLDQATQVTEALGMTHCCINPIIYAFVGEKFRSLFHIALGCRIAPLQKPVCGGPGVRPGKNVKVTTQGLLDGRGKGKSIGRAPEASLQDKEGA

[8] = Ratio of IC50 for wild type CCR2 to IC50 for CCR2 T292A mutant
Homo sapiens = organism: Homo sapiens; assay: Selectivity for human CCR2 over human CCR3

T1 sequence (P41597 whole entry): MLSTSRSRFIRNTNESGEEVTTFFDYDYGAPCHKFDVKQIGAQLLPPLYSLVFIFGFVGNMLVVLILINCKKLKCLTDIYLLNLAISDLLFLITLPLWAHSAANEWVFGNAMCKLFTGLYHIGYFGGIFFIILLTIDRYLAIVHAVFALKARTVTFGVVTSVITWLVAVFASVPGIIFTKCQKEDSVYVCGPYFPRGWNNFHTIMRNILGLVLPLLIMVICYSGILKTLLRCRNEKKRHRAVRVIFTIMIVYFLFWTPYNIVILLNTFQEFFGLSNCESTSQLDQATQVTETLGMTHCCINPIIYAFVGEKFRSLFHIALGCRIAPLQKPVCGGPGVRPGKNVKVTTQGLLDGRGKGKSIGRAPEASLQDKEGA

Structure (SMILES): Cc1ccc(CN[C@H]2CCCC[C@@H]2NC(=O)CNC(=O)c2cccc(C(F)(F)F)c2)c(C)c1
- IC50 [1]: 540 nM
- inhibition [2]: 54%

Structure (SMILES): CSc1ccc(C(=O)N[C@@H]2CCCC[C@@H]2NC(=O)CNC(=O)c2cc(C(F)(F)F)ccc2NC(=O)NC(C)C)cc1
- IC50 [1]: 5.1 nM
- IC50 [3]: 18 nM
- IC50 [4]: 7.5 nM
- IC50 [5]: 3.7 nM
- Ratio IC50 [6]: 0.5
- IC50 [7]: 304 nM
- Ratio IC50 [8]: 40.5
- inhibition [2]: 37%

Structure (SMILES): O=C(CNC(=O)c1cccc(C(F)(F)F)c1)N[C@H]1CCCC[C@H]1NC(=O)c1ccc(I)cc1
- IC50 [1]: 37 nM
- IC50 [3]: 30 nM
- inhibition [2]: 27%

Structure (SMILES): Cc1ccc(CN2CC[C@@H](NC(=O)CNC(=O)c3cccc(C(F)(F)F)c3)C2)c(C)c1
- Ratio IC50 [8]: 30

Structure (SMILES): NS(=O)(=O)c1ccc(C(=O)N[C@@H]2CCCC[C@@H]2NC(=O)CNC(=O)c2cccc(C(F)(F)F)c2)cc1 (racemic)
- IC50 [1]: 21 nM
- IC50 [3]: 42 nM
- inhibition [2]: 39%

Structure (SMILES): O=C(CNC(=O)c1cccc(C(F)(F)F)c1)N[C@H]1CCCC[C@H]1NCc1ccc(OC(F)(F)F)cc1 (racemic)
- IC50 [1]: 530 nM
- Selectivity ratio (Homo sapiens): 20
- inhibition [2]: 50%

Structure (SMILES): Nc1ccc(C(F)(F)F)cc1C(=O)NCC(=O)N[C@H]1CCCC[C@H]1NC(=O)c1ccc(S(N)(=O)=O)cc1 (racemic)
- IC50 [1]: 23 nM
- IC50 [3]: 4.8 nM
- inhibition [2]: 6%

Structure (SMILES): CC(C)c1ccc(CN[C@@H]2CCCC[C@@H]2NC(=O)CNC(=O)c2cccc(C(F)(F)F)c2)cc1 (racemic)
- IC50 [1]: 360 nM
- Selectivity ratio (Homo sapiens): 20
- inhibition [2]: 55%

Structure (SMILES): O=C(CNC(=O)c1cccc(C(F)(F)F)c1)N[C@H]1CCCC[C@H]1NCc1ccc(C(F)(F)F)cc1 (racemic)
- IC50 [1]: 400 nM
- Selectivity ratio (Homo sapiens): 20
- inhibition [2]: 47%

Structure (SMILES): NS(=O)(=O)c1ccc(C(=O)N[C@@H]2CCCC[C@@H]2NC(=O)CNC(=O)c2cc(C(F)(F)F)ccc2NC(=O)C2CCCCC2)cc1 (racemic)
- IC50 [1]: 9 nM
- IC50 [3]: 3.7 nM
- inhibition [2]: 10%

Structure (SMILES): Cc1ccc(C(=O)N[C@@H]2CCCC[C@@H]2NC(=O)CNC(=O)c2cccc(C(F)(F)F)c2)c(C)c1 (racemic)
- IC50 [1]: 4130 nM
- IC50 [4]: 4130 nM
- IC50 [5]: 7850 nM
- Ratio IC50 [6]: 1.9

Structure (SMILES): CSc1ccc(C(=O)N[C@@H]2CCCC[C@@H]2NC(=O)CNC(=O)c2cccc(C(F)(F)F)c2)cc1 (racemic)
- IC50 [1]: 64 nM
- IC50 [3]: 215 nM
- inhibition [2]: 31%

Structure (SMILES): O=C(CNC(=O)c1cccc(C(F)(F)F)c1)N[C@H]1CCCC[C@@H]1NCc1ccc(Cl)cc1Cl (racemic)
- IC50 [1]: 7860 nM

Structure (SMILES): Cc1ccc(CN(C)[C@H]2CCCC[C@@H]2NC(=O)CNC(=O)c2cccc(C(F)(F)F)c2)c(C)c1 (racemic)
- IC50 [1]: 3010 nM

Structure (SMILES): O=C(CNC(=O)c1cccc(C(F)(F)F)c1)N[C@H]1CCCC[C@H]1NCc1ccc(Cl)cc1 (racemic)
- IC50 [1]: 790 nM
- IC50 [4]: 268 nM
- IC50 [5]: 2120 nM
- Ratio IC50 [6]: 7.9
- Selectivity ratio (Homo sapiens): 20
- inhibition [2]: 24%

Structure (SMILES): Cc1ccc(CN[C@@H]2CCCC[C@@H]2NC(=O)CNC(=O)c2cccc(C(F)(F)F)c2)c(C)c1 (racemic)
- IC50 [1]: 2170 nM
- inhibition [2]: 54%

Structure (SMILES): O=C(CNC(=O)c1cccc(C(F)(F)F)c1)N[C@H]1CCCC[C@@H]1NC(=O)c1ccc(Cl)cc1 (racemic)
- IC50 [1]: 12000 nM

Structure (SMILES): O=C(CNC(=O)c1cccc(C(F)(F)F)c1)N[C@H]1CCCC[C@@H]1NCc1ccc(Cl)cc1 (racemic)
- IC50 [1]: 970 nM
- inhibition [2]: 50%

Structure (SMILES): Cc1cc(C)c(CN[C@H]2CCCC[C@@H]2NC(=O)CNC(=O)c2cccc(C(F)(F)F)c2)c(C)c1 (racemic)
- IC50 [1]: 1190 nM

Structure (SMILES): Cc1ccc(C(=O)N[C@@H]2CCCC[C@@H]2NC(=O)CNC(=O)c2cccc(C(F)(F)F)c2)cc1 (racemic)
- IC50 [1]: 550 nM
- inhibition [2]: 57%

Structure (SMILES): CS(=O)(=O)c1ccc(C(=O)N[C@@H]2CCCC[C@@H]2NC(=O)CNC(=O)c2cccc(C(F)(F)F)c2)cc1 (racemic)
- IC50 [1]: 87 nM
- inhibition [2]: 3%
